Assay results reported in ChEMBL document CHEMBL4118066, “QSAR-driven design, synthesis and discovery of potent chalcone derivatives with antitubercular activity” (Eur J Med Chem, 2017).
In brackets after ≈: the same amount, converted by molar mass.

Legend:
[1] = system: Mycobacterium tuberculosis; assay: Antitubercular activity against isoniazid-resistant Mycobacterium tuberculosis H37Rv ATCC 35822 after 7 days under normoxic condition by microplate Alamar blue assay; format: functional; settings: H37Rv ATCC 35822, 168 h
Outline: (§1)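 Replicating, normoxic cultures in Middlebrook 7H12 medium, exposed to compound for 7 d at 37 °C. Resazurin plus Tween 80 then added for a further 24 h at 37 °C. Fluorescence read at ex/em 530/590 nm. MIC is the lowest concentration giving 90% lower fluorescence than controls.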

[2] = system: Mycobacterium tuberculosis; assay: Antitubercular activity against rifampin-resistant Mycobacterium tuberculosis H37Rv ATCC 35838 after 7 days under normoxic condition by microplate Alamar blue assay; format: functional; settings: H37Rv ATCC 35838, 168 h; outline: as §1

## Cc1ccc(C(=O)/C=C/c2ccc([N+](=O)[O-])s2)cc1
[1]
  MIC90: 0.96 µM (≈ 0.262 µg/mL)
[2]
  MIC90: 1.21 µM (≈ 0.331 µg/mL)

## O=C(/C=C/c1ccc(Cl)s1)c1ccc(-n2ccnc2)cc1
[1]
  MIC90: 9.03 µM (≈ 2.84 µg/mL)
[2]
  MIC90: 8.89 µM (≈ 2.8 µg/mL)

## O=C(/C=C/c1ccc([N+](=O)[O-])o1)c1ccc(-c2ccccc2)cc1
[1]
  MIC90: 0.29 µM (≈ 0.0926 µg/mL)
[2]
  MIC90: 3.45 µM (≈ 1.1 µg/mL)

## CC(C)(C)c1ccc(C(=O)/C=C/c2ccc([N+](=O)[O-])o2)cc1
[1]
  MIC90: 0.22 µM (≈ 0.0659 µg/mL)
[2]
  MIC90: 0.29 µM (≈ 0.0868 µg/mL)

## COc1ccc(/C=C/C(=O)c2cccc(I)c2)cc1
[1]
  MIC90: 7.75 µM (≈ 2.82 µg/mL)
[2]
  MIC90: 8.31 µM (≈ 3.03 µg/mL)

## NNC(=O)c1ccncc1 [ISONIAZID]
[1]
  MIC90: > 5 µM

## O=C(/C=C/c1ccc([N+](=O)[O-])s1)c1ccc(-n2ccnc2)cc1
[1]
  MIC90: 0.3 µM (≈ 0.0976 µg/mL)
[2]
  MIC90: 0.6 µM (≈ 0.195 µg/mL)

## CC(C)(C)c1ccc(C(=O)/C=C/c2ccc([N+](=O)[O-])s2)cc1
[1]
  MIC90: 0.15 µM (≈ 0.0473 µg/mL)
[2]
  MIC90: 0.14 µM (≈ 0.0442 µg/mL)

## Cc1cccc(C(=O)/C=C/c2ccc([N+](=O)[O-])o2)c1
[1]
  MIC90: 1.93 µM (≈ 0.496 µg/mL)
[2]
  MIC90: 3.78 µM (≈ 0.972 µg/mL)

## CCCCc1ccc(C(=O)/C=C/c2ccc([N+](=O)[O-])o2)cc1
[1]
  MIC90: 2.23 µM (≈ 0.667 µg/mL)
[2]
  MIC90: 4.7 µM (≈ 1.41 µg/mL)

## CCCCc1ccc(C(=O)/C=C/c2ccc([N+](=O)[O-])s2)cc1
[1]
  MIC90: 0.31 µM (≈ 0.0978 µg/mL)
[2]
  MIC90: 0.48 µM (≈ 0.151 µg/mL)

## O=C(/C=C/c1ccc([N+](=O)[O-])o1)c1ccc(N2CCOCC2)cc1
[1]
  MIC90: 0.11 µM (≈ 0.0361 µg/mL)
[2]
  MIC90: 0.55 µM (≈ 0.181 µg/mL)

## COc1ccc(/C=C/C(=O)c2cccc(Br)c2)cc1
[1]
  MIC90: 4.94 µM (≈ 1.57 µg/mL)
[2]
  MIC90: 9.28 µM (≈ 2.94 µg/mL)

## CO[C@H]1/C=C/O[C@@]2(C)Oc3c(C)c(O)c4c(O)c(c(/C=N/N5CCN(C)CC5)c(O)c4c3C2=O)NC(=O)/C(C)=C\C=C\[C@H](C)[C@H](O)[C@@H](C)[C@@H](O)[C@@H](C)[C@H](OC(C)=O)[C@@H]1C [RIFAMPIN]
[2]
  MIC90: > 1 µM

## O=C(/C=C/c1ccc([N+](=O)[O-])o1)c1ccc(N2CCCCC2)cc1
[1]
  MIC90: < 0.03 µM
[2]
  MIC90: 0.07 µM (≈ 0.0228 µg/mL)

## O=C(/C=C/c1ccc([N+](=O)[O-])o1)c1ccc(-n2ccnc2)cc1
[1]
  MIC90: 1.44 µM (≈ 0.445 µg/mL)
[2]
  MIC90: 1.19 µM (≈ 0.368 µg/mL)

## O=C(/C=C/c1ccc([N+](=O)[O-])o1)c1ccc(C2CCCCC2)cc1
[1]
  MIC90: 1.23 µM (≈ 0.4 µg/mL)
[2]
  MIC90: 1.12 µM (≈ 0.364 µg/mL)

## O=C(/C=C/c1ccc([N+](=O)[O-])o1)c1ccc(I)cc1
[1]
  MIC90: 1.08 µM (≈ 0.399 µg/mL)
[2]
  MIC90: 1.18 µM (≈ 0.436 µg/mL)

## O=C(/C=C/c1ccc([N+](=O)[O-])o1)c1ccc(N2CCNCC2)cc1
[1]
  MIC90: 0.19 µM (≈ 0.0622 µg/mL)
[2]
  MIC90: 0.76 µM (≈ 0.249 µg/mL)

## CSc1ccc(C(=O)/C=C/c2ccc([N+](=O)[O-])s2)cc1
[1]
  MIC90: 0.22 µM (≈ 0.0672 µg/mL)
[2]
  MIC90: 0.14 µM (≈ 0.0428 µg/mL)

## O=C(/C=C/c1ccc([N+](=O)[O-])o1)c1cccc(Br)c1
[1]
  MIC90: 1.12 µM (≈ 0.361 µg/mL)
[2]
  MIC90: 1.88 µM (≈ 0.606 µg/mL)

## CSc1ccc(C(=O)/C=C/c2ccc([N+](=O)[O-])o2)cc1
[1]
  MIC90: 0.8 µM (≈ 0.231 µg/mL)
[2]
  MIC90: 0.24 µM (≈ 0.0694 µg/mL)

## O=C(/C=C/c1ccc([N+](=O)[O-])o1)c1ccc(Br)cc1
[1]
  MIC90: 0.58 µM (≈ 0.187 µg/mL)
[2]
  MIC90: 0.76 µM (≈ 0.245 µg/mL)

## Cc1ccccc1C(=O)/C=C/c1ccc([N+](=O)[O-])o1
[1]
  MIC90: 1.07 µM (≈ 0.275 µg/mL)
[2]
  MIC90: 1.08 µM (≈ 0.278 µg/mL)
